Results taken from ChEMBL document CHEMBL1765069, “Decahydroquinoline amides as highly selective CB2 agonists: role of selectivity on in vivo efficacy in a rodent model of analgesia” (Bioorg Med Chem Lett, 2011).

Columns and labels:
Cannabinoid receptor 2 [1] = biological target: T1, Cannabinoid receptor 2 (Homo sapiens, UniProt P34972); test: Agonist activity at human CB2 receptor expressed in CHOK1 cells assessed as inhibition of forskolin-induced cAMP production treated 15 mins before forskolin challenge measured after 1 hr by HTRF assay relative to control; assay type: functional, cell-based; conditions: CHO-K1
How it was run: (§1)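 CHO-K1 cells (1000 per well) expressing human or rat CB1 or CB2 were preincubated with compound at room temperature for 15 min. Forskolin at EC70 was then added for a further 30 min at room temperature. cAMP was read by HTRF (d2-cAMP plus anti-cAMP-cryptate, final 1 h at room temperature). IC50 and % Emax were reported.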

Cannabinoid receptor 2 [2] = biological target: T1, Cannabinoid receptor 2; test: Agonist activity at human CB2 receptor expressed in CHOK1 cells assessed as inhibition of forskolin-induced cAMP production treated 15 mins before forskolin challenge measured after 1 hr by HTRF assay; assay type: functional, cell-based, CHO-K1
How it was run: (§2)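 CHO-K1 cells (1000 per well) expressing human or rat CB1 or CB2 were preincubated with compound for 15 min at room temperature. Forskolin was then added at its EC70 for 30 min at room temperature. cAMP was detected by HTRF (d2-cAMP plus anti-cAMP cryptate) after a final 1 h incubation at room temperature. Values are reported as IC50 with % Emax.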

Cannabinoid receptor 1 [3] = biological target: T2, Cannabinoid receptor 1 (Homo sapiens, UniProt P21554); test: Agonist activity at human CB1 receptor expressed in CHOK1 cells assessed as inhibition of forskolin-induced cAMP production treated 15 mins before forskolin challenge measured after 1 hr by HTRF assay relative to control; assay type: functional, cell-based; conditions: CHO-K1; how it was run: as §1
Cannabinoid receptor 1 [4] = biological target: T2, Cannabinoid receptor 1; test: Agonist activity at human CB1 receptor expressed in CHOK1 cells assessed as inhibition of forskolin-induced cAMP production treated 15 mins before forskolin challenge measured after 1 hr by HTRF assay; assay type: functional, cell-based, CHO-K1; how it was run: as §2
Cerebrospinal fluid = test: Drug level in rat complete Freund's adjuvant-induced inflammation model cerebrospinal fluid at 30 mg/kg, sc; assay type: ADME, organism-based; design: dose 30 mg/kg, route subcutaneous; conditions: in vivo, read-out: Drug uptake
How it was run: (§3)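 In the rat CFA hyperalgesia experiments, after 30 mpk subcutaneous dosing, compound levels (nM) were measured in plasma, brain homogenate and cerebrospinal fluid.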

Cannabinoid receptor 2 [5] = biological target: T3, Cannabinoid receptor 2 (Rattus norvegicus, UniProt Q9QZN9); test: Agonist activity at rat CB2 receptor expressed in CHOK1 cells assessed as inhibition of forskolin-induced cAMP production treated 15 mins before forskolin challenge measured after 1 hr by HTRF assay; assay type: functional, cell-based, CHO-K1; how it was run: as §2
T3 sequence (Q9QZN9 whole entry): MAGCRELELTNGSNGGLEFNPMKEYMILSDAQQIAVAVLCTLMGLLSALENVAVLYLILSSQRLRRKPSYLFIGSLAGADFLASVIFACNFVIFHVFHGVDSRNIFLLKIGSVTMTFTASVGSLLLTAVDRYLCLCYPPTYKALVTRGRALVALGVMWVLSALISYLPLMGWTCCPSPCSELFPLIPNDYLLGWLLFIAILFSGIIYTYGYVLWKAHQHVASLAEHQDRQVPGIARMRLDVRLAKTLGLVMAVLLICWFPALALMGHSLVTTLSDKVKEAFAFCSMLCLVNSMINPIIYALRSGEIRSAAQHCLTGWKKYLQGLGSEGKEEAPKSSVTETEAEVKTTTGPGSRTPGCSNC

Cannabinoid receptor 1 [6] = biological target: Cannabinoid receptor 1 (Rattus norvegicus, UniProt P20272); test: Agonist activity at rat CB1 receptor expressed in CHOK1 cells assessed as inhibition of forskolin-induced cAMP production treated 15 mins before forskolin challenge measured after 1 hr by HTRF assay; assay type: functional, cell-based, CHO-K1; how it was run: as §2
Plasma = test: Drug level in rat complete Freund's adjuvant-induced inflammation model plasma at 30 mg/kg, sc; assay type: ADME, organism-based; design: dose 30 mg/kg, route subcutaneous; conditions: in vivo, read-out: Drug uptake; how it was run: as §3
Rattus norvegicus [7] = test: Antiinflammatory activity in rat assessed as inhibition of complete Freund's adjuvant-induced paw withdrawal threshold at 100 mg/kg, sc after 60 mins (reference value: 4.8%); assay type: functional; conditions: 1 h, route subcutaneous
How it was run: (§4)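 Rat complete Freund's adjuvant hyperalgesia model. Compound was given subcutaneously at 10, 30 or 100 mpk. Paw withdrawal threshold was read at the 60 min timepoint and expressed as % reversal.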

Rattus norvegicus [8] = test: Antiinflammatory activity in rat assessed as inhibition of complete Freund's adjuvant-induced paw withdrawal threshold at 10 mg/kg, sc after 60 mins (reference value: 4.8%); assay type: functional; conditions: 1 h, route subcutaneous; how it was run: as §4
Brain = test: Drug level in rat complete Freund's adjuvant-induced inflammation model brain at 30 mg/kg, sc; assay type: ADME, organism-based; design: dose 30 mg/kg, route subcutaneous; conditions: in vivo, read-out: Drug uptake; how it was run: as §3
Rattus norvegicus [9] = test: Antiinflammatory activity in rat assessed as inhibition of complete Freund's adjuvant-induced paw withdrawal threshold at 30 mg/kg, sc after 60 mins (reference value: 4.8%); assay type: functional; conditions: 1 h, route subcutaneous; how it was run: as §4
[10] = biological target: T4, Cannabinoid receptor 2 (Rattus norvegicus) (UniProt Q9QZN9); test: Agonist activity at rat CB2 receptor expressed in CHOK1 cells assessed as inhibition of forskolin-induced cAMP production treated 15 mins before forskolin challenge measured after 1 hr by HTRF assay relative to control; assay type: functional, cell-based; conditions: CHO-K1; how it was run: as §1
T4 sequence (whole entry): T3 sequence (Q9QZN9 whole entry)

Rattus norvegicus [11] = test: Antiinflammatory activity in rat assessed as inhibition of complete Freund's adjuvant-induced paw withdrawal threshold at 30 mg/kg, sc after 60 mins (reference value: 11%); assay type: functional; conditions: 1 h, route subcutaneous; how it was run: as §4
[12] = biological target: Cannabinoid receptor 1 (Rattus norvegicus) (UniProt P20272); test: Agonist activity at rat CB1 receptor expressed in CHOK1 cells assessed as inhibition of forskolin-induced cAMP production treated 15 mins before forskolin challenge measured after 1 hr by HTRF assay relative to control; assay type: functional, cell-based; conditions: CHO-K1; how it was run: as §1
Rattus norvegicus [13] = organism: Rattus norvegicus
Rattus norvegicus [14] = test: Antiinflammatory activity in sc dosed rat assessed as inhibition of complete Freund's adjuvant-induced paw withdrawal threshold after 60 mins; assay type: functional, organism-based; how it was run: as §4
[15] = Fraction unbound in rat plasma; assay type: ADME, cell-free
[16] = Distribution coefficient, log P of the compound; assay type: physicochemical; conditions: octanol/water
Homo sapiens = organism: Homo sapiens; test: Selectivity ratio of IC50 for human CB1 receptor to IC50 for human CB2 receptor
[17] = Half life in rat at 2 mg/kg, iv; assay type: ADME, organism-based; design: dose 2 mg/kg, route intravenous; conditions: in vivo
[18] = Clearance in rat at 2 mg/kg, iv; assay type: ADME, organism-based; design: dose 2 mg/kg, route intravenous; conditions: in vivo
Rattus norvegicus [19] = organism: Rattus norvegicus; test: animal or person; conditions: sc, 1 h, read-out: INH

T2 sequence (P21554 whole entry): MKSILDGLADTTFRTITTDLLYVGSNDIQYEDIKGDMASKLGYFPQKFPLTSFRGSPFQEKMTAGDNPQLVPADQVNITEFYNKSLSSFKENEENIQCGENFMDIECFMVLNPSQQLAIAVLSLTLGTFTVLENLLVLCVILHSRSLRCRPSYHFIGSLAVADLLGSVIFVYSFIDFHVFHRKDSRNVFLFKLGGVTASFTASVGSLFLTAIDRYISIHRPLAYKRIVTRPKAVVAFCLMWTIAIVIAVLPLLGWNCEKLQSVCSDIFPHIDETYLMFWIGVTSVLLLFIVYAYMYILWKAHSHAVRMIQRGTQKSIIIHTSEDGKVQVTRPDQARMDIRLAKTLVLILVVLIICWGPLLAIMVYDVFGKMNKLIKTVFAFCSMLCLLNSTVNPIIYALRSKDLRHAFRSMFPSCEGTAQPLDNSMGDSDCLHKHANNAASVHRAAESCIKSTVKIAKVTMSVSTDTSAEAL
T1 sequence (P34972 whole entry): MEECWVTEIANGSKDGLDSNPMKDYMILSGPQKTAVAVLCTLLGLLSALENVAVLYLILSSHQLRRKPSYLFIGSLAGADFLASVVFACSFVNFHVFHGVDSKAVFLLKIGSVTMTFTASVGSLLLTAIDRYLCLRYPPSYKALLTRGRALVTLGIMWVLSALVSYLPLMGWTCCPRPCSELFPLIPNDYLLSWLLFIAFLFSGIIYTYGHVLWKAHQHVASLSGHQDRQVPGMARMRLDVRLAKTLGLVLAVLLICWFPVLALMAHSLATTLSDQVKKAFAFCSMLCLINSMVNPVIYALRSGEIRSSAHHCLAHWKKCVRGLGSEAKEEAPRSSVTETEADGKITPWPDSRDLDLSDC
Cannabinoid receptor 1 (Rattus norvegicus, UniProt P20272), sequence (P20272 whole entry): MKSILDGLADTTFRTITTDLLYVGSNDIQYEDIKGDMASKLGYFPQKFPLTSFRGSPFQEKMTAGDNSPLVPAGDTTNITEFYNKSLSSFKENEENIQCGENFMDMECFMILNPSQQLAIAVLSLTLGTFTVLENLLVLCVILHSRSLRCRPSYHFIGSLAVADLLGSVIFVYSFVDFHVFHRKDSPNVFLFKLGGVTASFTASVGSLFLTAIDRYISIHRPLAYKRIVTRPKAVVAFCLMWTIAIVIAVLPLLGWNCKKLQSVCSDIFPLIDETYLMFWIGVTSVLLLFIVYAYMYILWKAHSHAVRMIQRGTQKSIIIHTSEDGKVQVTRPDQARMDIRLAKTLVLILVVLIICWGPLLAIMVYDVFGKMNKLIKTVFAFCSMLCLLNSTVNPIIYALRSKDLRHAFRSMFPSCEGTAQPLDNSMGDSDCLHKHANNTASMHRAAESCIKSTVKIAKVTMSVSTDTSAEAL
Cannabinoid receptor 1 (Rattus norvegicus), sequence (P20272 whole entry): as above

Row | Compound | Emax (Cannabinoid receptor 2 [1]) [%] | IC50 (Cannabinoid receptor 2 [2]) [µM] | Emax (Cannabinoid receptor 1 [3]) [%] | IC50 (Cannabinoid receptor 1 [4]) [µM] | Ratio IC50 (Homo sapiens) | other results
1 | O=C(c1cccc2[nH]ccc12)N1CC[C@](O)(c2ccccc2)[C@H]2CCCC[C@H]21 | 100 | 0.00062 | 64 | > 17 |  | 
2 | O=C(c1cc(-c2ccccc2F)[nH]n1)N1CC[C@](O)(c2ccccc2)[C@H]2CCCC[C@H]21 | 99 | 0.021 | 46 | > 17 |  | 
3 | CN1CCC(C(=O)N2CC[C@](O)(c3ccccc3)[C@H]3CCCC[C@H]32)C1 (some centres not stated) | 102 | 0.0059 | 6 | > 17 |  | 
4 | Cc1ccc(C(=O)N2CC[C@@](O)(c3ccccc3)[C@@H]3CCCC[C@@H]32)cn1 [listing 1 of 2 here] |  | 0.0073 |  | 5.02 |  | concentration (Cerebrospinal fluid): 0.223 µM; IC50 (Cannabinoid receptor 2 [5]): 0.0063 µM; IC50 (Cannabinoid receptor 1 [6]): 1.89 µM; concentration (Plasma): 4.2 µM; inhibition in vivo at 100 mg/kg (Rattus norvegicus [7]): 76.4%; inhibition in vivo at 10 mg/kg (Rattus norvegicus [8]): 28.2%; concentration (Brain): 3.2 µM; inhibition in vivo at 30 mg/kg (Rattus norvegicus [9]): 53.6%
5 | O=C(c1cnc2ccccc2c1)N1CC[C@@](O)(c2ccccc2)[C@@H]2CCCC[C@@H]21 (racemic) | 96 | 0.00338 | 69 | 1.53 | 452 | 
6 | O=C(c1ccc2ncccc2c1)N1CC[C@@](O)(c2ccccc2)[C@@H]2CCCC[C@@H]21 (racemic) | 87 | 0.00053 | 95 | 0.261 | 492 | 
7 | O=C(c1ccc2cnccc2n1)N1CC[C@@](O)(c2ccccc2)[C@@H]2CCCC[C@@H]21 (racemic) | 99 | 0.0055 | 69 | 3.44 | 626 | 
8 | O=C(c1ccc2[nH]ccc2c1)N1CC[C@@](O)(c2ccccc2)[C@@H]2CCCC[C@@H]21 (racemic) | 104 | 0.0014 | 91 | 1 | 716 | 
9 | O=C(c1cccc2[nH]cnc12)N1CC[C@@](O)(c2ccccc2)[C@@H]2CCCC[C@@H]21 (racemic) | 101 | 0.035 | 53 | > 17 | > 486 | 
10 | O=C(c1cccc2[nH]ncc12)N1CC[C@@](O)(c2ccccc2)[C@@H]2CCCC[C@@H]21 (racemic) | 102 | 0.004 | 15 | > 17 | > 4000 | fraction unbound [15]: 0.048; half-life [17]: 25.8 min; clearance [18]: 70 mL/min/kg
11 | COc1ccc2cc([C@H](C)C(=O)O)ccc2c1 [NAPROXEN] |  |  |  |  |  | inhibition in vivo at 20 mg/kg (Rattus norvegicus [19]): 23.9%

The next lines start with results.

Row | Emax (Cannabinoid receptor 2 [1]) [%] | IC50 (Cannabinoid receptor 2 [2]) [µM] | Emax (Cannabinoid receptor 1 [3]) [%] | IC50 (Cannabinoid receptor 1 [4]) [µM] | Ratio IC50 (Homo sapiens) | Compound | other results
12 | 101 | 0.016 | 11 | > 17 |  | CN1CCOC[C@H]1C(=O)N1CC[C@@](O)(c2ccccc2)[C@@H]2CCCC[C@@H]21 | concentration (Cerebrospinal fluid): 1.5 µM; IC50 (Cannabinoid receptor 2 [5]): 0.081 µM; IC50 (Cannabinoid receptor 1 [6]): > 17 µM; concentration (Plasma): 6.6 µM; Emax [10]: 98%; inhibition in vivo at 30 mg/kg (Rattus norvegicus [11]): 3.3%; Emax [12]: 8%; concentration (Brain): 9.8 µM; Papp (Rattus norvegicus [13]): 39 ×10⁻⁶ cm/s
13 | 103 |  | 78 |  |  | Cc1ccc(C(=O)N2CC[C@@](O)(c3ccccc3)[C@@H]3CCCC[C@@H]32)cn1 [listing 2 of 2 here] | Emax [10]: 119%; Emax [12]: 94%; inhibition (Rattus norvegicus [14]): Dose-dependent effect; Papp (Rattus norvegicus [13]): 36 ×10⁻⁶ cm/s
14 | 100 | 0.03 |  | > 17 |  | CN1CCOCC1C(=O)N1CC[C@@](O)(c2ccccc2)[C@@H]2CCCC[C@@H]21 (mixture of isomers) | fraction unbound [15]: 0.34; logP [16]: 2.28
15 | 99 | 0.03 | 96 | 4.04 |  | O=C(C1CN(CC(F)(F)F)CCO1)N1CC[C@@](O)(c2ccccc2)[C@@H]2CCCC[C@@H]21 (mixture of isomers) | 
16 |  | 0.014 |  | > 17 |  | Cc1ccc(C(=O)N2CC[C@@](O)(c3ccccc3)[C@@H]3CCCC[C@@H]32)cn1 (racemic) | fraction unbound [15]: 0.15; logP [16]: 2.26
17 | 98 | 0.156 | 50 | 3.44 |  | O=C(c1cnco1)N1CC[C@@](O)(c2ccccc2)[C@@H]2CCCC[C@@H]21 (racemic) | 
